# In PMC6609548 (British Journal of Pharmacology, 2019):
# Legend:
# [1] = test system: GABAergic eIPSCs in dentate gyrus granule cells; assay: Evoked GABAergic postsynaptic currents; format: cell-based, mice; settings: for suppression of eIPSCs amplitude to: n = 5
# Method in brief: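 Hippocampal slices (coronal) from 3–4-week-old ICR outbred mice of both sexes, recovered ≥1 hr at room temperature and superfused with oxygenated aCSF at 32–34°C. Whole-cell recordings from dentate granule cells at Vh 0 mV. eIPSCs were evoked every 10 s from a theta-glass electrode placed 100–200 μm away. Protocol: 20–30 control events, then test compound in aCSF for 5–10 min, perfusate illuminated at 365 nm then 455 nm for 3–5 min each.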
# [2] = target: ρ1 GABAC receptors (Homo sapiens, UniProt P24046); assay: Whole-cell patch-clamp on CHO cells expressing homomeric ρ1 GABAC receptors; format: cell-based; settings: visible and UV light
# [3] = target: T1, α2 glycine receptors (Homo sapiens, UniProt P23416); assay: Whole-cell patch-clamp on CHO cells expressing α2 glycine receptors; format: cell-based; settings: 50 μM, glycine 30 μM, Vh −30 mV, n = 10
# T1 sequence (P23416 28-452): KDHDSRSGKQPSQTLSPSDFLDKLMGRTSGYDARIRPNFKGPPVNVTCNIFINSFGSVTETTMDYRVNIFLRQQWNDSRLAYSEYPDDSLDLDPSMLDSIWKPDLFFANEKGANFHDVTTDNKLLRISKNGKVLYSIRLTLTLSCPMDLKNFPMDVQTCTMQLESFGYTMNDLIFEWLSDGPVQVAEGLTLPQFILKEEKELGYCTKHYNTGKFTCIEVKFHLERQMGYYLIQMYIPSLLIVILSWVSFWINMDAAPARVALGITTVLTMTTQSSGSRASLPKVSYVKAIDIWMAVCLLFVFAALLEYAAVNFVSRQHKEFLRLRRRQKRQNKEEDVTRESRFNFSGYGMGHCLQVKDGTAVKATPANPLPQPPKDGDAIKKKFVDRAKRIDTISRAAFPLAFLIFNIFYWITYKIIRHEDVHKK
# Method in brief: (§1)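 CHO-K1 cells were transfected (Lipofectamine) with receptor subunit cDNA plus GFP; fluorescent cells were recorded whole-cell 24–72 hr later at 20–25°C. External HEPES-buffered saline at pH 7.4; KCl-based pipette solution at pH 7.3. Agonist and test compound were co-applied by a fast three-tube system at Vh −30/+30 mV or on a −60 to +60 mV ramp. UV came from a 365 nm LED (0.6 mW·mm−2). Cells with input resistance <150 MOhm or >30% run-down were excluded.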
# [4] = target: T2, α1 glycine receptors (Homo sapiens, UniProt P23415); assay: Whole-cell patch-clamp on CHO cells expressing α1 glycine receptors; format: cell-based; settings: 50 μM, glycine 30 μM, Vh −30 mV
# T2 sequence (P23415 29-457): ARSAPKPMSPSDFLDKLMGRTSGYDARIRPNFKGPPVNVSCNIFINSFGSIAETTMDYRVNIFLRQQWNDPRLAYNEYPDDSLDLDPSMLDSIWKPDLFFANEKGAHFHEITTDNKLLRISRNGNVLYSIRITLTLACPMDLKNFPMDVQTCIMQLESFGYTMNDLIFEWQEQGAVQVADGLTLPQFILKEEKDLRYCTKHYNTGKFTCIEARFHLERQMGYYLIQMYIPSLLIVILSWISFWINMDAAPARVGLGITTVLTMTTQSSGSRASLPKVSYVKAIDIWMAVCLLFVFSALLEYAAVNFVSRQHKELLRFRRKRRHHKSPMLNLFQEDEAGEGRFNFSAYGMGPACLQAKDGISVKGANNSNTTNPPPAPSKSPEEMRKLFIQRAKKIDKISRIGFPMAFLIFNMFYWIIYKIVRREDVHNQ
# Method in brief: as §1
# [5] = target: ρ2 mutant S2′G receptors (Homo sapiens, UniProt P28476, S295G); assay: Whole-cell patch-clamp on CHO cells expressing mutant ρ2 S2′G receptors; format: cell-based
# Method in brief: as §1
# [6] = target: ρ2 GABAC receptors (Homo sapiens, UniProt P28476); assay: Whole-cell patch-clamp on CHO cells expressing homomeric ρ2 GABAC receptors; format: cell-based
# Method in brief: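 ρ2 receptors were expressed in CHO-K1 cells by cDNA transfection with GFP; whole-cell recordings were made 24–72 hr later at 20–25°C using fast solution exchange. […] Test compound inhibition of GABA-evoked currents was measured at Vh −30 and +30 mV and normalised to the current just before compound application; mean ± SEM.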
# [7] = target: T3, 5‐HT3A receptors (Homo sapiens, UniProt P46098); assay: Whole-cell patch-clamp on CHO cells expressing homomeric 5HT3A receptors; format: cell-based; settings: trans or cis‐configuration
# T3 sequence (P46098 24-478): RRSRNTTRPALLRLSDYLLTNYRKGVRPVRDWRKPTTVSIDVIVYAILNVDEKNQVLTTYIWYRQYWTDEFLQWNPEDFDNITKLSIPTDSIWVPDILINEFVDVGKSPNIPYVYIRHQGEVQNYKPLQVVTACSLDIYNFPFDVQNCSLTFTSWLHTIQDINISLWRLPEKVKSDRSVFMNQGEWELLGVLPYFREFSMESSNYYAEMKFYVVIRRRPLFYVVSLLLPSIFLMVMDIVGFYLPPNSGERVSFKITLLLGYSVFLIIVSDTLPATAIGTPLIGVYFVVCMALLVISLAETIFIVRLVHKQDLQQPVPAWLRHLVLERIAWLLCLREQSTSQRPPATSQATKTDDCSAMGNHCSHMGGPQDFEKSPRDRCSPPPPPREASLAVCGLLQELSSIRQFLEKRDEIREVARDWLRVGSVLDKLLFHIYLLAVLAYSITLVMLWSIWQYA
# Method in brief: as §1
# [8] = target: α1/β2/γ2 GABAA receptors (Homo sapiens, UniProt P14867+P18507+P47870); assay: Whole-cell patch-clamp on CHO cells expressing heteromeric GABAA receptors; format: cell-based; settings: for decrease of currents induced by GABA (ramp protocol): 50 μM Azo-NZ1, 5 μM GABA, n = 5; for decrease of currents induced by GABA (ramp protocol) / decrease of amplitude of GABA-induced currents: visible light; for decrease of amplitude of GABA-induced currents: 70 μM Azo-NZ1, 5 μM GABA
# [9] = target: GABA ρ1 P2′S receptors (Homo sapiens, UniProt P24046, P315S); assay: Whole-cell patch-clamp on CHO cells expressing mutant ρ1 P2′S receptors; format: cell-based; settings: 100 μM Azo-NZ1, 10 μM GABA, visible light
# Chain of GABA ρ1 P2′S receptors (P24046 22-479 P315S): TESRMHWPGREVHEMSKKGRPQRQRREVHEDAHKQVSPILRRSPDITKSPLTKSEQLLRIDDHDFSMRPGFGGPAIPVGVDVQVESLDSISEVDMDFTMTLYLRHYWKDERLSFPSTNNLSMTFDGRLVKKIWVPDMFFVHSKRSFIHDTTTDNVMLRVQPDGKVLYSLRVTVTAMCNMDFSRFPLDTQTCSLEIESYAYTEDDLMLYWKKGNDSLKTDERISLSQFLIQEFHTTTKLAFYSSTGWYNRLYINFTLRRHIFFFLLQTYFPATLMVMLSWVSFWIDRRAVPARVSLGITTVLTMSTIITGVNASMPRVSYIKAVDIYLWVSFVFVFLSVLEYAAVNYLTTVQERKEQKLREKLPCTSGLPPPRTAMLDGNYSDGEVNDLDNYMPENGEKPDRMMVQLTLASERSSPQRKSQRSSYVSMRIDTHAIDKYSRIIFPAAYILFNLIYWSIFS
# Chain of α1/β2/γ2 GABAA receptors (P14867 28-456): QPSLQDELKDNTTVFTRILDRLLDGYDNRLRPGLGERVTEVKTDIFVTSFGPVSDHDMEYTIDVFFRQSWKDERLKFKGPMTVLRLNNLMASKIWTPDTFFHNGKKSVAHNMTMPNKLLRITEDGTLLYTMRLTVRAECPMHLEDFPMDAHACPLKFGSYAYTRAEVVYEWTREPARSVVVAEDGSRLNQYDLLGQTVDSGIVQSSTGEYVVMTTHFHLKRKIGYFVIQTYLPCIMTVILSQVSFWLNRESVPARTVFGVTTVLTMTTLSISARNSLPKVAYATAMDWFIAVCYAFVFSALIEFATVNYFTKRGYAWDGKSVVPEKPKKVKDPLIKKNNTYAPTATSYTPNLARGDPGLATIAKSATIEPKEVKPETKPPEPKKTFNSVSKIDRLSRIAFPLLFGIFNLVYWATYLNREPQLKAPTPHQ
# Chain of α1/β2/γ2 GABAA receptors (P47870 25-512 limits assumed): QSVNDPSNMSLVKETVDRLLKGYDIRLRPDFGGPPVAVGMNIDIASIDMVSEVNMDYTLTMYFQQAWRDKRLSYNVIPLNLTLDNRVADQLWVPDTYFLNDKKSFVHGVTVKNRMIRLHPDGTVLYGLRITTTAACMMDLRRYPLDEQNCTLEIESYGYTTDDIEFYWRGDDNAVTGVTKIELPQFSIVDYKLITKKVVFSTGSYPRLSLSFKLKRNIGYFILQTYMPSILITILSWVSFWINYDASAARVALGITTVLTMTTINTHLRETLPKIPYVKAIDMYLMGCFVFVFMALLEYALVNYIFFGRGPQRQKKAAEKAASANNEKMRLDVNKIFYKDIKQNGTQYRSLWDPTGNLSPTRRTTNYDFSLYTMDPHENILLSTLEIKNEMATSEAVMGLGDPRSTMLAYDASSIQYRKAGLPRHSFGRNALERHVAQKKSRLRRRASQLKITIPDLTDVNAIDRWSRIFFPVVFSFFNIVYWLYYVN
# Chain of α1/β2/γ2 GABAA receptors (P18507 40-467 isoform P18507-1 limits assumed): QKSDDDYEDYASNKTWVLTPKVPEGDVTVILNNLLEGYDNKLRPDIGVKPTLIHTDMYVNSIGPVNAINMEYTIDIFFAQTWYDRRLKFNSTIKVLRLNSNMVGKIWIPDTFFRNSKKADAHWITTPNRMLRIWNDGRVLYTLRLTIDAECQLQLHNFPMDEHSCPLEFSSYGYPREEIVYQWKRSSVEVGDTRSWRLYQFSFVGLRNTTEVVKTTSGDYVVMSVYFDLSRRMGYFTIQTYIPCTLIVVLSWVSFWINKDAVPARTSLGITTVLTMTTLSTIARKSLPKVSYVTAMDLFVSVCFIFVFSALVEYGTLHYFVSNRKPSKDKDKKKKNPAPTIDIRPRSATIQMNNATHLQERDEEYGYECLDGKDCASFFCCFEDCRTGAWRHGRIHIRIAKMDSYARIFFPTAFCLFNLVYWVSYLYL
# Chain of ρ2 mutant S2′G receptors (P28476 21-465 S295G): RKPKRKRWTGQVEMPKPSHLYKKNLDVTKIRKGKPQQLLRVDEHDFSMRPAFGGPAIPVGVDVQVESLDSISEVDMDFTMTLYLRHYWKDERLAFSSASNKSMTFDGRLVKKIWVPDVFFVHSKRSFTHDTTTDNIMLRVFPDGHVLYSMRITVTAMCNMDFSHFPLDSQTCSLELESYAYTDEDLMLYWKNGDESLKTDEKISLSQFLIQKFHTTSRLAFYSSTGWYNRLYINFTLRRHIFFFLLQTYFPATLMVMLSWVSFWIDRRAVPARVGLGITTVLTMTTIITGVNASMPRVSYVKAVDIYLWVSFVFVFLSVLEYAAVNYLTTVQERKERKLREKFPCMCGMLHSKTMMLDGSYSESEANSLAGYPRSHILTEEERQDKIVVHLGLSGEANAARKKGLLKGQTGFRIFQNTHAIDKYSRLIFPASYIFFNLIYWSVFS
# Chain of ρ2 GABAC receptors (P28476 21-465): as the sequence (P28476 21-465 S295G) above, with G275S counted along it
# Chain of ρ1 GABAC receptors (P24046 22-479): as the sequence (P24046 22-479 P315S) above, with S294P counted along it
structure (smiles),measurement,setting,value
"O=C1CN=C(c2ccccc2)c2cc(/N=N/c3ccc(S(=O)(=O)O)cc3)ccc2N1 [Azo‐NZ1, (E)‐4‐((2‐oxo‐5‐phenyl‐2,3‐dihydro‐1H‐benzo[e][1,4]diazepin‐7‐yl)diazenyl)benzenesulfonic acid]",suppression of eIPSCs amplitude to,"[1]; 100 μM Azo-NZ1, blue light, Vh 0 mV",58.6 ± 3.3%
same,suppression of eIPSCs amplitude to,"[1]; 200 μM Azo-NZ1, blue light, Vh 0 mV",25.2 ± 6.0%
same,amplitude of eIPSCs,"[1]; single neuron, 100 μM Azo-NZ1, Vh 0 mV, control aCSF 156.9 ± 4.5 pA",100.6 ± 3.2 pA
same,effect on receptor activity,[2],did not alter the activity
same,current amplitude under UV illumination,[3]; UV illumination,95 ± 7%
same,current amplitude decreased to,[3]; visible light,23 ± 3%
same,current amplitude reduced to,[4]; UV illumination,73 ± 2%
same,current amplitude reduced to,"[4]; visible light (trans), n = 4",86 ± 3%
same,UV effect,[5]; UV illumination in presence of Azo-NZ1,virtually absent
same,decrease of current amplitude,"[5]; upon application of Azo-NZ1, n = 5",14 ± 2%
same,IC50,[6],128 ± 25 µM
same,interaction with 5‐HT3A receptors,[7],did not interact in a specific manner
same,IC50,[8],67 ± 5 µM
same,decrease of currents induced by GABA (ramp protocol),[8]; +60 mV,76 ± 5%
same,decrease of currents induced by GABA (ramp protocol),[8]; −60 mV,40 ± 4%
same,effect at saturating GABA compared with 5 μM GABA,"[8]; 50 μM Azo-NZ1 co-applied with 300 μM GABA, Vhold −30 mV",even stronger inhibitory effect
same,decrease of amplitude of GABA-induced currents,[8]; +30 mV,78%
same,decrease of amplitude of GABA-induced currents,[8]; −30 mV,51%
same,effect on GABA-induced currents,"[8]; Azo-NZ1 0.5–1 μM, 5 μM GABA",did not produce effect
same,effect on GABA-induced currents,[9],inhibited currents
"CN1CCc2cc3c(cc2[C@H]1[C@@H]1OC(=O)c2c1ccc1c2OCO1)OCO3 [Bicuculline, bicuculline, reference compound]",effect on eIPSCs,"[1]; bicuculline 10 μM, Vh 0 mV",complete inhibition
"CN1C(=O)CN=C(c2ccccc2)c2cc(Cl)ccc21 [Diazepam, diazepam, reference compound]",effect on GABA-induced current amplitude,"[8]; diazepam 10 μM co-applied with non-saturating GABA (5 μM), Vh −30 mV",increase in the current amplitude
